Measurements from PMC9444296 (Investigative Radiology, 2022).

Tests used:
Gd = format: physicochemical; details: HPLC-UV
Outline: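 Test compound at 0.25 mM (final) was incubated with 0.25 mM DOTA, DTPA, HP-DO3A or EDTA, or with 0.50 mM ZnCl₂. Buffers were 0.05 M acetate pH 5 or 0.05 M Tris pH 7.4, at room temperature (25°C) or 37.5°C, for up to 30 days. Intact compound remaining was measured by HPLC-UV (C18; 0.08% TFA acetonitrile/water).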

[1] = Plasma protein binding, rat plasma; format: in vitro ADME; details: 37°C, 3 min, 10 kDa ultrafiltration, Gd by ICP-OES, n = 4
Outline: (§1)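 Test compound at 50, 80 or 110 μM was incubated with human, dog or rat plasma (alongside HSA 40 mg/mL and PBS) at 37°C for 3 min. Mixtures were kept overnight and centrifuged to remove insolubles. Gd was measured by ICP-OES, and the binding ratio was taken as bound over total concentration.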

[2] = Plasma protein binding, dog plasma; format: in vitro ADME; details: 37°C, 3 min, 10 kDa ultrafiltration, Gd by ICP-OES, n = 4
Outline: as §1

[3] = Plasma stability, rat plasma; format: in vitro ADME; details: 0.5 mM, 37°C, HPLC; for average remaining percentage of intact MT218: n = 2
Outline: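 Test compound at 0.5 mM was incubated in human, rat or dog plasma at 37°C for up to 48 h, with PBS as control. Samples were mixed with methanol, centrifuged, and the intact compound was quantified by analytical reversed-phase (C18) HPLC.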

[4] = Metabolic stability in SD rat hepatocytes; format: in vitro ADME; details: 2 hours of incubation, LC-MS/MS
CYP2C8 = CYP2C8 (Homo sapiens, UniProt P10632); experiment: CYP2C8 inhibition in human liver microsomes; format: in vitro ADME; details: highest test concentration (100 μM)
CYP2D6 = CYP2D6 (Homo sapiens, UniProt P10635); experiment: CYP2D6 inhibition in human liver microsomes; format: in vitro ADME; details: 0.01, 0.1, 1, 10, and 100 μM, pooled human liver microsomes 0.5 mg/mL
OATP1B1 = OATP1B1 (Homo sapiens, UniProt Q9Y6L6); experiment: OATP1B1 inhibition, HEK293 cells; format: in vitro ADME; details: 1, 5, 10, 50, and 100 μM
HRH1 = HRH1 (Homo sapiens, UniProt P35367); experiment: SAFETYscan E/IC50 assay, HRH1; format: biochemical; details: concentration range 0.005 to 100 μM
Outline: (§2)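 Contract-laboratory in vitro panel of 78 targets, run in agonist and/or antagonist modes under provider SOPs over 0.005 to 100 μM. Panel formats included enzyme fragment complementation, FLIPR-based cellular assays, kinase binding and enzymatic assays.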

OPRD1 = OPRD1 (Homo sapiens, UniProt P41143); experiment: SAFETYscan E/IC50 assay, OPRD1; format: biochemical; details: concentration range 0.005 to 100 μM
Outline: as §2

GABAA = experiment: SAFETYscan E/IC50 assay, GABAA; format: biochemical; details: concentration range 0.005 to 100 μM
Outline: as §2

[5] = test system: cardiovascular and respiratory system functions; experiment: Cardiovascular and respiratory safety pharmacology in conscious beagle dogs; format: in vivo, dog; details: single IV 0.07, 0.21, or 0.70 mmol/kg
Outline: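 GLP study in 9 conscious beagle dogs (4 M, 5 F) given a single IV dose of saline or 0.07, 0.21 or 0.70 mmol/kg, at 3.5 mL/kg. Recorded within 1 h predose and at 0.5, 1, 2, 4 and 24 h: ECG (HR, PR, QRS, QT/QTcF, QRS voltage, STe, rhythm, waveform), systolic/diastolic/mean blood pressure, respiratory frequency and tidal volume.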

CNS functions = experiment: CNS safety pharmacology; format: in vivo, rat; details: SD rats, single IV 0.1, 0.3, and 1.0 mmol/kg, functional observational battery
Outline: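 GLP study in SD rats, 5/sex/group, given a single IV dose of 0, 0.1, 0.3 or 1 mmol/kg. A functional observational battery was run at 0.25, 0.75, 1.5 and 4 h post-dose: home-cage, hand-held and open-field observations, responses to stimuli, forelimb grip strength and body temperature.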

[6] = Pharmacokinetics in SD rats; format: in vivo, rat; details: for AUC: AUC 0-4h; for AUC / AUCINF / C0 / Cl / MRT / T1/2 / Vz: Gd by ICP-MS, NCA, n = 3
Outline: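 SD rats (3/sex) received a single IV dose of 0.04, 0.1 or 0.2 mmol/kg. Jugular blood was drawn predose and at 2, 5, 10, 15, 30 and 45 min and 1, 2, 3 and 4 h. Parameters were derived by noncompartmental analysis.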

CYP3A4 = CYP3A4 (Homo sapiens, UniProt P08684); details: 0.01, 0.1, 1, 10, and 100 μM, pooled human liver microsomes 0.5 mg/mL
[7] = SD rat ♀, 0.04 mmol/kg single IV
[8] = SD rat ♀, 0.1 mmol/kg single IV
[9] = SD rat ♀, 0.2 mmol/kg single IV
[10] = SD rat ♂, 0.04 mmol/kg single IV
[11] = SD rat ♂, 0.1 mmol/kg single IV
[12] = SD rat ♂, 0.2 mmol/kg single IV

HRH1, sequence (P35367 whole entry, the tested form may be a part): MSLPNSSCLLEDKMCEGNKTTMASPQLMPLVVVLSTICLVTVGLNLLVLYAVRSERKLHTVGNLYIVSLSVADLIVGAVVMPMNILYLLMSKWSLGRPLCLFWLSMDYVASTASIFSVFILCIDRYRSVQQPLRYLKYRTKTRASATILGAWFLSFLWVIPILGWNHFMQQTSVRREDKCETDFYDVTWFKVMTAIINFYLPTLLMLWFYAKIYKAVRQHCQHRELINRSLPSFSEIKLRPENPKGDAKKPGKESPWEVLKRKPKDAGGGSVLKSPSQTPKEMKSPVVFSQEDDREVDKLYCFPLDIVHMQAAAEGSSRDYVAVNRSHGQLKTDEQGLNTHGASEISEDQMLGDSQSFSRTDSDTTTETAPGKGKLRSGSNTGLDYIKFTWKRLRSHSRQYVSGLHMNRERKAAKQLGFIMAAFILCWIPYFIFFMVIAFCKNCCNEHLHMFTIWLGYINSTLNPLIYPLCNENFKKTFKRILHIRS
CYP2C8, sequence (P10632 whole entry): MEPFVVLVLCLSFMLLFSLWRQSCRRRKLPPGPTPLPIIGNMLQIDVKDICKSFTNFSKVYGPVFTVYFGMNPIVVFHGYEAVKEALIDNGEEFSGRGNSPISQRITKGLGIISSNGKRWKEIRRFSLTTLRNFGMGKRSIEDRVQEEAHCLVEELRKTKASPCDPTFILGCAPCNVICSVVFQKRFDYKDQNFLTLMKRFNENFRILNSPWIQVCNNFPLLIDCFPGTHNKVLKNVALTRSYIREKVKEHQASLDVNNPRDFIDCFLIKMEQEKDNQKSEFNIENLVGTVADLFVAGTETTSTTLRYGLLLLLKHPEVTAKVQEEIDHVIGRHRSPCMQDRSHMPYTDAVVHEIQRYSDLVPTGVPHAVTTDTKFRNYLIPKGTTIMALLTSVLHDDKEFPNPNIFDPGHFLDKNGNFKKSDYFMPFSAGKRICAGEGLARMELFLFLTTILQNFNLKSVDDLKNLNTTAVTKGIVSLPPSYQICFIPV
CYP3A4, sequence (P08684 whole entry): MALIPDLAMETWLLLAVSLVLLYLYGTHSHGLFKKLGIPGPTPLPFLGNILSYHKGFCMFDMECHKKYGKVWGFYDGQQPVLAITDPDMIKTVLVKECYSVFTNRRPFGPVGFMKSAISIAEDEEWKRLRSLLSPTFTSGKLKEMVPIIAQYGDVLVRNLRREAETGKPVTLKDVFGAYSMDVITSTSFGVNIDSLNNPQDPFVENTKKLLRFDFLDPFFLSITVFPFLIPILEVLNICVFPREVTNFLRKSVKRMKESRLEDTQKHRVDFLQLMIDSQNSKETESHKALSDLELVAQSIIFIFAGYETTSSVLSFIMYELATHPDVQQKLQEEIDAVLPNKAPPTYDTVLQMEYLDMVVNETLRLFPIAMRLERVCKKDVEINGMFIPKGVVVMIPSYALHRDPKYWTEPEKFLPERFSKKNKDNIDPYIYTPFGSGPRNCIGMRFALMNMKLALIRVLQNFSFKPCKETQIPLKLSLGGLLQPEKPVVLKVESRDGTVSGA
CYP2D6, sequence (P10635 whole entry): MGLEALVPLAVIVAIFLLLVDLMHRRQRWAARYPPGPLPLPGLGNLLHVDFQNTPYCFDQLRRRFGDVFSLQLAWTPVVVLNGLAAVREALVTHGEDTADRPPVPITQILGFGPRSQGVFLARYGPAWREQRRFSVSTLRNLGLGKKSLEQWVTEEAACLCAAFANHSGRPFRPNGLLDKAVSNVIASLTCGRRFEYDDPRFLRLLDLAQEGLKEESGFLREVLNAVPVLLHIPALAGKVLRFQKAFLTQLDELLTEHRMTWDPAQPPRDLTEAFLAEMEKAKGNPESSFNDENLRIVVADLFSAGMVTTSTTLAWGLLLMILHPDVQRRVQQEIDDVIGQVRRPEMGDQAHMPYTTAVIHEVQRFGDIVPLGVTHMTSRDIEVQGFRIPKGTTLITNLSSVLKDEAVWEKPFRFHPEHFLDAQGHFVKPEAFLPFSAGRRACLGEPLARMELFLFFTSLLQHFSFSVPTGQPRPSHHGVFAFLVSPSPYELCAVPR
OPRD1, sequence (P41143 whole entry): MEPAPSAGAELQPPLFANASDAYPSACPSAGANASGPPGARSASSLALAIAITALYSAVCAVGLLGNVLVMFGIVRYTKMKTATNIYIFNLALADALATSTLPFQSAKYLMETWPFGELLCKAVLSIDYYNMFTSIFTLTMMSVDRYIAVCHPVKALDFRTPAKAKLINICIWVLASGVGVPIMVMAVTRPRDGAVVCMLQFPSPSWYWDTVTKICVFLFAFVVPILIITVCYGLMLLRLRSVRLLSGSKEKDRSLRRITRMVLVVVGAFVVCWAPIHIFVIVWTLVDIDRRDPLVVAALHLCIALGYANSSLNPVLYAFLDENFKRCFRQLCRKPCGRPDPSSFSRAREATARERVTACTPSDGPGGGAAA
OATP1B1, sequence (Q9Y6L6 whole entry): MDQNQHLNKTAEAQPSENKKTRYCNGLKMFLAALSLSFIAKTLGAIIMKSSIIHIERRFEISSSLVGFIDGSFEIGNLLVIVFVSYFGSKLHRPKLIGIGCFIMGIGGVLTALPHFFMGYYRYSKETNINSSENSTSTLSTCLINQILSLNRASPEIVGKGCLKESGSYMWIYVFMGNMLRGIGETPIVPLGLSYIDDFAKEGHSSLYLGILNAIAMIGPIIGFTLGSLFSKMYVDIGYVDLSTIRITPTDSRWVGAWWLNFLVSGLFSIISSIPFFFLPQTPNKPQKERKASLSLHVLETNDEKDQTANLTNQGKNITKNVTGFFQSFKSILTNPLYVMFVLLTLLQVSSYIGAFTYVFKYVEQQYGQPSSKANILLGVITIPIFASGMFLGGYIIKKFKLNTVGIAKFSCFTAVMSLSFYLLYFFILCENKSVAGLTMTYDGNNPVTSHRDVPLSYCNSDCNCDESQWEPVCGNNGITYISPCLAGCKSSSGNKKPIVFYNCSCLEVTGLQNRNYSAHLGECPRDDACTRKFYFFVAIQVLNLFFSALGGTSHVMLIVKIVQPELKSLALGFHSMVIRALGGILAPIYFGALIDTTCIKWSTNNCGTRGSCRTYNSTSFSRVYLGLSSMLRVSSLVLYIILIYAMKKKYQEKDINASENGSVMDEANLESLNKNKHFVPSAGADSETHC

## ZD2-N3-Gd(HP-DO3A) [MT218]
Gd; pH 5 (0.05 M acetate), 25°C
  duration of chelation stability: at least 30 days
Gd; pH 5, 37.5°C, 0.50 mM ZnCl2, at least 30 days
  dissociation of MT218 in the presence of Zn(II) ions: did not cause dissociation
Gd; pH 5, 37.5°C, acetate buffer
  stability of MT218: stable
Gd; pH 5, 37.5°C, with 0.25 mM DOTA, DTPA, HP-DO3A or EDTA
  stability of MT218 in the presence of free chelating ligands: Loss of MT218 was observed
[1]; 50 μM
  binding ratio to plasma proteins: 28.44%
[1]; 80 μM
  binding ratio to plasma proteins: 27.12%
[1]; 110 μM
  binding ratio to plasma proteins: 25.68%
[2]; 50 μM
  binding ratio to plasma proteins: 29.10%
[2]; 80 μM
  binding ratio to plasma proteins: 26.91%
[2]; 110 μM
  binding ratio to plasma proteins: 48.44%
[3]; 1 h
  average remaining percentage of intact MT218: 74.87%
[3]; 3 h
  average remaining percentage of intact MT218: 20.54%
[3]; 6 h
  average remaining percentage of intact MT218: 4.61%
[3]; 28 h
  average remaining percentage of intact MT218: 0%
[3]; 48 h
  average remaining percentage of intact MT218: 0%
[3]
  enzymatic degradation half-life (t1/2): 97.8 min
[4]
  remaining MT218: 67.5%
CYP2C8
  relative CYP2C8 activity, of the negative controls: 52.5%
CYP2D6
  inhibition of CYP2D6 activity: did not inhibit
OATP1B1
  inhibition of OATP1B1 transporter activity: no inhibition potential
HRH1
  inhibition rate: 17.77%
OPRD1
  inhibition rate: 11.08%
GABAA
  inhibition rate: 24.25%
[5]
  effect on ECG, blood pressure and respiratory function parameters: no MT218-related effect
CNS functions
  effect on parameters of CNS function: No MT218-related effect
[6]; [7]
  AUC: 10940 ng·h/mL
  AUCINF: 11130 ng·h/mL
  C0: 75.09 µg/mL
  Cl: 9.4683 mL/min/kg
  MRT: 17.4 min
  T1/2: 16.8 min
  Vz: 0.22422 L/kg
[6]; [8]
  AUC: 27840 ng·h/mL
  AUCINF: 28020 ng·h/mL
  C0: 158.07 µg/mL
  Cl: 9.5898 mL/min/kg
  MRT: 20.4 min
  T1/2: 19.2 min
  Vz: 0.27335 L/kg
[6]; [9]
  AUC: 58600 ng·h/mL
  AUCINF: 58710 ng·h/mL
  C0: 209.22 µg/mL
  Cl: 9.2098 mL/min/kg
  MRT: 25.8 min
  T1/2: 19.2 min
  Vz: 0.2564 L/kg
[6]; [10]
  AUC: 11080 ng·h/mL
  AUCINF: 11180 ng·h/mL
  C0: 49.09 µg/mL
  Cl: 9.6403 mL/min/kg
  MRT: 22.2 min
  T1/2: 18 min
  Vz: 0.24309 L/kg
[6]; [11]
  AUC: 28860 ng·h/mL
  AUCINF: 29010 ng·h/mL
  C0: 115.85 µg/mL
  Cl: 9.172 mL/min/kg
  MRT: 24 min
  T1/2: 18.6 min
  Vz: 0.24018 L/kg
[6]; [12]
  AUC: 53170 ng·h/mL
  AUCINF: 53230 ng·h/mL
  C0: 248.60 µg/mL
  Cl: 9.855 mL/min/kg
  MRT: 22.2 min
  T1/2: 18 min
  Vz: 0.25524 L/kg
[6]; AUC(dose)/AUC(low dose), SD rat ♀, 0.04 mmol/kg
  AUC Ratio: 1
[6]; AUC(dose)/AUC(low dose), SD rat ♂, 0.04 mmol/kg
  AUC Ratio: 1
[6]; AUC(high dose)/AUC(low dose), SD rat ♀, 0.2 mmol/kg
  AUC Ratio: 5.36
[6]; AUC(high dose)/AUC(low dose), SD rat ♂, 0.2 mmol/kg
  AUC Ratio: 4.80
[6]; AUC(middle dose)/AUC(low dose), SD rat ♀, 0.1 mmol/kg
  AUC Ratio: 2.55
[6]; AUC(middle dose)/AUC(low dose), SD rat ♂, 0.1 mmol/kg
  AUC Ratio: 2.61
[6]; rats, 0.1 mmol/kg IV
  mean plasma elimination half-life (t1/2): 18.6 min
CYP3A4
  inhibition of CYP3A4 activity: did not inhibit
